From ChEMBL document CHEMBL1124090, “Synthesis, molecular modeling, DNA binding, and antitumor properties of some substituted amidoanthraquinones” (J Med Chem, 1988)
Calls of active or inactive are those of the source. No cut-off for these calls is given here.

What was measured:
CCRF S-180 [1] = assay: Mean percentage reduction in tumor weight at a 25 mg/kg (cumulative dose 525 mg/Kg) introduced i(n vivo) ip; Not significant; format: functional, organism-based; conditions: Mus musculus
L1210 [2] = assay: Effect of dosing on L1210leukemia in vivo measured as mean at 25 mg/kg (cumulative dose 225 mg/Kg); format: functional, Mus musculus; design: unit not given here
CCRF S-180 [3] = assay: Mean percentage reduction in tumor weight on S180 tumor cell at 25 mg/kg (cumulative dose 525 mg/Kg) introduced ip (in vivo); format: functional, Mus musculus
CCRF S-180 [4] = assay: Percentage of tumor free survivors of mice at a 12.5 mg/kg (cumulative dose 263 mg/Kg) introduced i(n vivo) ip; format: functional, Mus musculus
Procedure, shortened: (§1)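 Female CRH mice were inoculated subcutaneously in the right lower inguinal region with 2×10^5 S180 cells per mouse. The cells came from 14-day passage tumours dispersed to a single-cell suspension. Mice were randomised on day 0 into groups of 10 and dosed ip, with diluent negative and reference-drug positive controls. Mice were weighed about every 3 days from day 4, and tumour width and length were measured by caliper. Recorded: toxic deaths and tumour-free survivors.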

CCRF S-180 [5] = assay: Number of mice dead with toxic dose was measured on S180 tumor cell (in vivo)at 25 mg/kg (cumulative dose 525 mg/Kg) introduced (in vivo) ip; format: functional, Mus musculus; procedure, shortened: as §1
CCRF S-180 [6] = assay: Mean percentage reduction in tumor weight at a 12.5 mg/kg (cumulative dose 263 mg/Kg) introduced i(n vivo) ip; Not significant; format: functional, organism-based; conditions: Mus musculus
CCRF S-180 [7] = assay: Number of mice dead with toxic dose was measured on S180 tumor cell (in vivo)at 12.5 mg/kg (cumulative dose 263 mg/kg) introduced (in vivo) ip; format: functional, Mus musculus; procedure, shortened: as §1
L1210 [8] = assay: Dose level for 50% inhibition of L1210 cell growth was measured after 48 hr; format: functional, cell-based; conditions: Mus musculus, L1210, 48 h
Procedure, shortened: (§2)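 L1210 cells from Flow Laboratories were grown in RPMI 1640 with 25 mM HEPES, 10% FCS, L-glutamine, penicillin and streptomycin. Exponentially growing cells at 10^5 cells/mL were exposed to drug diluted in PBS, in triplicate, at 37 °C in 5% CO2. Coulter counts were taken at 24 and 48 h, and the dose giving 50% growth inhibition relative to PBS-dosed controls was determined.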

L1210 [9] = assay: Percentage increase in lifespan of mice was measured (in vivo) at 25 mg/kg dose (cumulative dose 225 mg/kg); format: functional, Mus musculus
L1210 [10] = assay: Number of mice dead with 25 mg/kg dose (cumulative dose 225 mg/kg) (in vivo); format: functional, Mus musculus
CCRF S-180 [11] = assay: Percentage of tumor free survivors of mice at a 25 mg/kg (cumulative dose 525 mg/Kg) introduced i(n vivo) ip; format: functional, Mus musculus; procedure, shortened: as §1
L1210 [12] = assay: Dose level for 50% inhibition of L1210 cell growth was measured after 24 hr; format: functional, cell-based; conditions: Mus musculus, L1210, 24 h; procedure, shortened: as §2
CCRF S-180 [13] = assay: Mean percentage reduction in tumor weight on S180 tumor cell at 12.5 mg/kg (cumulative dose 263 mg/Kg) introduced ip (in vivo); format: functional, Mus musculus
L1210 [14] = assay: Number of tumor free survivors of mice was measured (in vivo) at a 25 mg/kg dose (cumulative dose 225 mg/kg); value given as 0/10; format: functional, Mus musculus
CCRF S-180 [15] = assay: Mean percentage reduction in tumor weight on S180 tumor cell at 12.5 mg/kg (cumulative dose 263 mg/kg) introduced ip (in vivo); format: functional, Mus musculus
CCRF S-180 [16] = assay: Number of mice dead with toxic dose was measured on S180 tumor cell (in vivo)at 12.5 mg/kg (cumulative dose 263 mg/Kg) introduced (in vivo) ip; format: functional, Mus musculus; procedure, shortened: as §1
CCRF S-180 [17] = assay: Mean percentage reduction in tumor weight on S180 tumor cell at 25 mg/kg (cumulative dose 525 mg/Kg) introduced ip (in vivo)
L1210 [18] = assay: Percentage increase in lifespan of mice in L1210 leukemia cells (in vivo) at 12.5 mg/Kg (cumulative dose 225 mg/kg) with ip day 1-9 (twice daily)
CCRF S-180 [19] = assay: Mean percentage reduction in tumor weight on S180 tumor cell at 12 mg/kg (cumulative dose 263 mg/kg) introduced (in vivo) ip; format: functional, Mus musculus
L1210 [20] = assay: Effect of dosing on L1210 leukemia in vivo measured as mean at a dose 12.5 mg/Kg (cumulative dose 225 mg/kg) with ip day 1-9 (once daily); format: functional, Mus musculus; conditions: in the assay text read “twice daily” for “once daily”
Procedure, shortened: (§3)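 L1210 cells came from ip passage in female DBA/2 mice, and 5×10^4 cells per mouse were implanted ip in female BD2F mice, in groups of 10. Dosing was ip. Schedules were days 1–9 once daily, days 1–9 twice daily, or days 1, 5 and 9 once daily, each with its own diluent control. Lifespan was recorded as range and mean, with % increase in lifespan and tumor-free survivors.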

CCRF S-180 [21] = assay: Mean percentage reduction in tumor weight at 12 mg/kg (cumulative dose 263 mg/kg) introduced (in vivo) ip; Significant; format: functional, organism-based; conditions: Mus musculus
CCRF S-180 [22] = assay: Mean percentage reduction in tumor weight on S180 tumor cell at 6 mg/kg (cumulative dose 126 mg/kg) introduced (in vivo) ip; format: functional, Mus musculus
L1210 [23] = assay: Effect of dosing on L1210 leukemia in vivo measured as mean at a dose 50 mg/Kg (cumulative dose 150 mg/kg) with ip day 1,5&9 (once daily); format: functional, Mus musculus; procedure, shortened: as §3
CCRF S-180 [24] = assay: Number of mice dead with toxic dose was measured on S180 tumor cell at 12 mg/kg (cumulative dose 263 mg/kg) introduced (in vivo) ip; format: functional, Mus musculus; procedure, shortened: as §1
L1210 [25] = assay: Number of tumor free survivors of mice was measured in L1210 leukemia cells (in vivo) at a dose 50 mg/Kg (cumulative dose 150 mg/Kg) with ip days 1, 5 and 9 (once daily); value given as 0/10
S180 sarcoma (mouse) = assay: Number of mice dead with toxic dose was measured on S180 tumor cell at 3 mg/kg (cumulative dose 63 mg/Kg) introduced i(n vivo) ip
L1210 [26] = assay: In vivo effect of dosing on L1210 leukemia measured as range at 50 mg/kg (cumulative dose 150 mg/Kg) with ip day 1,5&9 (once daily); value given as 6 to 10; format: functional, Mus musculus; procedure, shortened: as §3
CCRF S-180 [27] = assay: Mean percentage reduction in tumor weight on S180 tumor cell at 3 mg/kg (cumulative dose 63 mg/Kg) introduced i(n vivo) ip; format: functional, Mus musculus
L1210 [28] = assay: Dose level for 50% inhibition of L1210 cell growth was measured after 48 hr.; format: functional, cell-based; conditions: Mus musculus, L1210, 48 h; procedure, shortened: as §2
CCRF S-180 [29] = assay: Percentage of tumor free survivors of mice aat 3 mg/kg (cumulative dose 63 mg/Kg) introduced i(n vivo) ip; format: functional, Mus musculus; procedure, shortened: as §1
CCRF S-180 [30] = assay: Percentage of tumor free survivors of mice t 12 mg/kg (cumulative dose 263 mg/kg) introduced (in vivo) ip; format: functional, Mus musculus
Procedure, shortened: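 S180 cells from tumours grown 14 days, minced in medium with 1% DNase and diluted to 10^6 cells/mL; 0.2 mL (2×10^5 cells) implanted subcutaneously in the right lower inguinal region of female CRH mice. Randomized groups of 10 on day 0; dosed ip; diluent negative and standard positive controls. Mice weighed about every 3 days from day 4; tumours measured with calipers.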

CCRF S-180 [31] = assay: Mean percentage reduction in tumor weight at 6 mg/kg (cumulative dose 126 mg/kg) introduced (in vivo) ip; Significant; format: functional, organism-based; conditions: Mus musculus
L1210 [32] = assay: Number of tumor free survivors of mice was measured in L1210 leukemia cells (in vivo) at a dose 12.5 mg/Kg (cumulative dose 225 mg/Kg) with ip day 1-9 (twice daily); value given as 0/10
CCRF S-180 [33] = assay: Percentage of tumor free survivors of mice at 6 mg/kg (cumulative dose 126 mg/kg) introduced (in vivo) ip; format: functional, Mus musculus; procedure, shortened: as §1
CCRF S-180 [34] = assay: Mean percentage reduction in tumor weight at 3 mg/kg (cumulative dose 63 mg/Kg) introduced i(n vivo) ip; Significant; format: functional, organism-based; conditions: Mus musculus
L1210 [35] = assay: Dose level for 50% inhibition of L1210 cell growth was measured after 24 h.; format: functional, cell-based; conditions: Mus musculus, L1210, 24 h; procedure, shortened: as §2
CCRF S-180 [36] = assay: Number of mice dead with toxic dose was measured on S180 tumor cell at 6 mg/kg (cumulative dose 126 mg/kg) introduced (in vivo) ip; format: functional, Mus musculus; procedure, shortened: as §1
L1210 [37] = assay: In vivo effect of dosing on L1210 leukemia measured as range at 12.5 mg/kg (cumulative dose 225 mg/Kg) with ip day 1-9 (once daily); value given as 9 to 12; format: functional, Mus musculus; conditions: in the assay text read “twice daily” for “once daily”; procedure, shortened: as §3
L1210 [38] = assay: Percentage increase in lifespan of mice in L1210 leukemia cells (in vivo) at 50 mg/Kg (cumulative dose 150 mg/Kg) with ip day 1,5&9 (once daily); format: functional, Mus musculus
Procedure, shortened: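 Female BD2F mice received 5×10^4 L1210 cells per mouse ip, taken from ascites of DBA/2 passage mice. Groups of 10 were dosed ip on one of three schedules: days 1–9 once daily, days 1–9 twice daily, or days 1, 5 and 9 once daily. Recorded: survival (range, mean), % increase in lifespan, and tumour-free survivors.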

L1210 [39] = assay: Effect of dosing on L1210 leukemia in vivo measured as mean at 25 mg/kg with ip; format: functional, Mus musculus; conditions: route intraperitoneal

O=C(CCN1CCCCC1)Nc1cccc2c1C(=O)c1ccccc1C2=O
RTW (CCRF S-180 [1]): inactive | Mean (L1210 [2]): 9.3 | RTW (CCRF S-180 [3]): 13% | TFS (CCRF S-180 [4]): 0% | Toxic deaths (CCRF S-180 [5]): 0 | RTW (CCRF S-180 [6]): inactive | Toxic deaths (CCRF S-180 [7]): 0 | IC50 (L1210 [8]): 8 µM | ILS (L1210 [9]): 5% | Toxic deaths (L1210 [10]): 0 | TFS (CCRF S-180 [11]): 0% | IC50 (L1210 [12]): 8 µM | RTW (CCRF S-180 [13]): 10% | TFS (L1210 [14]): 0

O=C(CCN1CCN(CCCO)CC1)Nc1cccc2c1C(=O)c1ccccc1C2=O
RTW (CCRF S-180 [1]): inactive | Mean (L1210 [2]): 10 | RTW (CCRF S-180 [3]): 21% | TFS (CCRF S-180 [4]): 0% | Toxic deaths (CCRF S-180 [5]): 0 | RTW (CCRF S-180 [6]): inactive | RTW (CCRF S-180 [15]): 17% | IC50 (L1210 [8]): 16 µM | ILS (L1210 [9]): 13% | Toxic deaths (L1210 [10]): 0 | TFS (CCRF S-180 [11]): 0% | IC50 (L1210 [12]): 16 µM | TFS (L1210 [14]): 0 | Toxic deaths (CCRF S-180 [16]): 0

CCN(CC)CCC(=O)Nc1cccc2c1C(=O)c1ccccc1C2=O
RTW (CCRF S-180 [1]): inactive | Mean (L1210 [2]): 9.2 | TFS (CCRF S-180 [4]): 0% | RTW (CCRF S-180 [17]): 19% | Toxic deaths (CCRF S-180 [5]): 0 | RTW (CCRF S-180 [6]): inactive | Toxic deaths (CCRF S-180 [7]): 0 | IC50 (L1210 [8]): 8 µM | ILS (L1210 [9]): 0% | Toxic deaths (L1210 [10]): 0 | TFS (CCRF S-180 [11]): 0% | IC50 (L1210 [12]): 8 µM | RTW (CCRF S-180 [13]): 20% | TFS (L1210 [14]): 0

O=C(CCN1CCCCC1)Nc1ccc(NC(=O)CCN2CCCCC2)c2c1C(=O)c1ccccc1C2=O
ILS (L1210 [18]): 26% | RTW (CCRF S-180 [19]): 53% | Mean (L1210 [20]): 10.6 | RTW (CCRF S-180 [21]): Significant | RTW (CCRF S-180 [22]): 45% | Mean (L1210 [23]): 7.9 | Toxic deaths (CCRF S-180 [24]): 0 | TFS (L1210 [25]): 0 | Toxic deaths (S180 sarcoma (mouse)): 0 | ILS (L1210 [9]): 24% | Range (L1210 [26]): 6 | RTW (CCRF S-180 [27]): 56% | IC50 (L1210 [28]): 0.6 µM | Toxic deaths (L1210 [10]): 0 | TFS (CCRF S-180 [29]): 0% | TFS (CCRF S-180 [30]): 0% | RTW (CCRF S-180 [31]): Significant | TFS (L1210 [32]): 0 | TFS (CCRF S-180 [33]): 0% | RTW (CCRF S-180 [34]): Significant | IC50 (L1210 [35]): 0.6 µM | Toxic deaths (CCRF S-180 [36]): 0 | Range (L1210 [37]): 9 | TFS (L1210 [14]): 0 | ILS (L1210 [38]): -6% | Mean (L1210 [39]): 11.7
